Biological target: T1, Fatty-acid amide hydrolase 1 (Rattus norvegicus, UniProt P97612)
T1 sequence (P97612 whole entry): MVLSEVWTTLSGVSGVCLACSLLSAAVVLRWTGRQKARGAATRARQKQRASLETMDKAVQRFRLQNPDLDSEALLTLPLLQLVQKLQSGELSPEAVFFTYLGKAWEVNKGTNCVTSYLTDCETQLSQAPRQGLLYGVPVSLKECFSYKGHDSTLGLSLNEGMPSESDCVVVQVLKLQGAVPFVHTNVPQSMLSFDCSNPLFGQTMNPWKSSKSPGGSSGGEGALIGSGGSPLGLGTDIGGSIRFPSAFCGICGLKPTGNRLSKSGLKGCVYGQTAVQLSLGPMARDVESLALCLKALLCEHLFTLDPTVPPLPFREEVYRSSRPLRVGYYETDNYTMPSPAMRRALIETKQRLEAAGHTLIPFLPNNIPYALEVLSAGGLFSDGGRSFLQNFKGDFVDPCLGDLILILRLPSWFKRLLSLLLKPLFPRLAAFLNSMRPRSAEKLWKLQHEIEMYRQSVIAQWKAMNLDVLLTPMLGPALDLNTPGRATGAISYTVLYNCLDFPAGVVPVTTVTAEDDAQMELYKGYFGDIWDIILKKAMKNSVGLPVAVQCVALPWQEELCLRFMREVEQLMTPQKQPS
Assay: Inhibition of rat brain FAAH using [3H]AEA as substrate
In short: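 Brains (minus cerebella) of adult Wistar or Sprague-Dawley rats homogenized in HEPES/MgCl2 pH 7.0, washed by repeated centrifugation, preincubated 15 min at 37 °C, resuspended in Tris-HCl/EDTA/MgCl2 pH 7.4. 1 µg protein per assay mixed on ice with inhibitor, then 0.5 µM [3H]AEA with fatty acid-free BSA, 10 min at 37 °C. Charcoal/HCl stop, supernatant counted. At least five half-log concentrations, at least 3 experiments.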

Work on `CCCCC/C=C\C/C=C\C/C=C\C/C=C\CCCC(=O)NCCc1c[nH]c2ccc(O)cc12` yielded an IC50 of 1200 nM.
